CHO-K1 Ca antag: counter-screen for M1 antagonists: effect in parental CHO-K1 cells | ATP-induced calcium, Fluo-8 fluorescence | inhibition, % at 3 µM | 360,000 tested, 0.6% active;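 active means inhibition above a per-plate cutoff, the plate's mean sample inhibition plus 3 SD, cut at about 24% in these data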;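 further: 0% = DMSO plus EC80 ATP and 100% = DMSO alone without ATP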
CHO-K1 Ca ag: M1 agonist counterscreen hit in parental CHO-K1 cells; activation, % at 3 µM; Fluo-8 calcium fluorescence; scaled to maximal ATP response, vehicle zero; 360,000 tested, 0.48% active; in the data active means activation above about 15%;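 further: untransfected CHO-K1 host cells lacking M1 receptor as counterscreen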
CHRM5 antagonist: blocks acetylcholine activation of human M5 receptor; AID 624040; CHO-hM5 cells, Fluo-8 calcium fluorescence, ACh EC80; P08912; inhibition, % at 3 µM; 360,000 tested, 0.59% active;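 active means inhibition above a per-plate cutoff, the mean of that plate's test compounds plus 3 SD, cut at about 27% in these data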;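 further: 0% = acetylcholine EC80 with DMSO and 100% = DMSO without agonist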
Target sequence (P08912 whole entry, looked up): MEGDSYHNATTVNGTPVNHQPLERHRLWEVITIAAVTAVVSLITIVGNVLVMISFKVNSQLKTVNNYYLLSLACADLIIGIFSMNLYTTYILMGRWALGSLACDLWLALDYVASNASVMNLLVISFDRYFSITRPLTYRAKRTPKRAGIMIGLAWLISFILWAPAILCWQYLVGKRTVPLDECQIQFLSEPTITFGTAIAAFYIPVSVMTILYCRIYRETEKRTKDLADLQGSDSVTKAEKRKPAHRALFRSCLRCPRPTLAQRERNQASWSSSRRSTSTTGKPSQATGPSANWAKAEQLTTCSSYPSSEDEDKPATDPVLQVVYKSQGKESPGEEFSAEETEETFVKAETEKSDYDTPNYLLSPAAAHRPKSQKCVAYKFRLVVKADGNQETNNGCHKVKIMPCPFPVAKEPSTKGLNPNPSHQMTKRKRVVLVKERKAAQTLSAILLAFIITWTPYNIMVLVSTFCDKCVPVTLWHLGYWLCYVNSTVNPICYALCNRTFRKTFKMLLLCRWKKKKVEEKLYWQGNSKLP
CHO-K1 Ca PAM: M1 PAM counterscreen hit in parental CHO-K1 cells; ATP EC20, Fluo-8 calcium fluorescence; 0% at ATP EC20, 100% at ATP max; activation, % at 3 µM; 360,000 tested, 0.02% active; AID 602247;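 active means activation above the run cutoff, the mean activation of all test compounds plus 3 SD, cut at about 40% in these data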;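 further: peak over basal fluorescence ratio in a 140 s read after ATP addition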
CHRM5 agonist: agonists of human muscarinic M5 receptor (CHRM5); CHO-K1 hM5 cells, Fluo-8 calcium fluorescence; 0% DMSO wells, 100% maximal acetylcholine response; activation, % at 3 µM; 360,000 tested, 0.19% active; AID 624037;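 active means activation above the run's mean over test compounds plus 3 SD, cut at about 23% in these data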;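 further: signal is peak over basal fluorescence ratio across the kinetic read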
CHRM5 PAM: CHRM5 positive allosteric modulation | CHO-K1 hM5, Fluo-8 calcium, ACh EC20 PAM; 0% = ACh EC20, 100% = ACh EC100 | activation, % at 3 µM | 360,000 tested, 0.3% active;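 active means activation above the run cutoff, the mean activation of all test compounds plus 3 SD, cut at about 18% in these data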
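System: CHO-K1 cell line with stable human muscarinic M5 receptor expression | Also added: EC20 acetylcholine as agonist stimulus | Compound: One concentration, 3 µM final (nominal) | Timing: Fluo-8 loading 80 min at 37 °C plus 30 min room temperature | Measured by: Fluo-8 calcium dye fluorescence, kinetic read | Read-out basis: % activation, ACh-normalized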
* marks the source's active call; other numbers are inactive results; . = no result given; ! = a repeat was not active. A selection: hits, their analogues and other compounds. The true share with any hit is near 1.7%.

SMILES | CHO-K1 Ca antag | CHO-K1 Ca ag | CHRM5 antagonist | CHO-K1 Ca PAM | CHRM5 agonist | CHRM5 PAM
CC(=O)c1ccc(OCC(=O)OCC(=O)Nc2sccc2C(N)=O)cc1 | 8.5 | 17.3* | 19.9 | -9.9 | 11.7 | -22.4
OC(c1cccc(OCc2ccccc2)c1)c1nnc(-c2ccccc2)o1 (stereo unspecified) | 16.6 | 7.5 | 28.1* | 7.2 | 1.4 | -25.6
N#Cc1ccc(C(C(=O)NC2CCCCC2)n2c(=O)c(-c3cc4ccccc4[nH]3)nc3ccccc32)cc1 (stereo unspecified) | . | . | -0.1 | . | 2.7 | -2.1
COc1cc2ccccc2nn1 | 0.1 | 0.1 | 8.8 | -18.6 | 0.2 | -5.8
O=C(Nc1cc(Cl)cc(Cl)c1)c1cccnc1 | 4.0 | 18.0* | 7.8 | 7.9 | 4.6 | -1.1
COc1cccc(NC(=O)Cn2nnc(C(=O)NCc3ccc4c(c3)OCO4)c2N)c1 | -10.6 | 0.5 | -19.1 | 2.2 | 0.2 | 22.1*
CCc1ccc(C(=O)CSc2ncn[nH]2)cc1 | -7.5 | 0.1 | 0.6 | -5.5 | -0.2 | -0.6
O=C(CSc1n[nH]c(=O)n1C1CC1)Nc1cc(Cl)ccc1Oc1ccccc1 | 25.1* | 7.8 | 30.4* | 4.1 | 3.7 | -20.1
CNC(=O)CCc1[nH]c2ccccc2c1Sc1ccccc1 | -5.1 | 1.2 | 0.6 | 13.5 | 1.1 | -1.0
COCCN1C(=O)C(CC(=O)Nc2ccc(C(C)=O)cc2)SC1=Nc1ccccc1 (stereo unspecified) | -5.2 | 2.9 | 28.8*! | 1.8 | -0.6 | -12.2
Cc1ccc(C(=O)Nc2cc([N+](=O)[O-])ccc2C)cc1 | -5.4 | -0.1 | 4.2 | -2.0 | -0.4 | -0.5
COc1cccc(NC(=O)C(=O)N/N=C/c2ccc3c(c2)OCO3)c1 | -12.9 | 1.0 | 4.8 | 10.1 | -1.8 | -3.6
CC(C)(C)OC(=O)CC[C@@H](C(=O)NCCCCCCCCCCC(=O)N1CCN(C(=O)OC(C)(C)C)CC1)n1cc(CCCCCNC(=O)OC(C)(C)C)nn1 | -0.8 | -0.2 | -12.8 | -4.5 | 6.2 | 8.0
CN1CCC(NCCC(c2ccc(F)cc2)c2ccc(Cl)cc2)CC1 (stereo unspecified) | 10.4 | 12.1 | 15.5 | 15.3 | -0.1 | 1.6
CCOC(=O)c1sc(S(C)(=O)=O)c2c1CCc1conc1-2 | 35.5* | 0.3 | 6.0 | -9.2 | -0.8 | 5.1
Cc1cc(C)nc(NS(=O)(=O)c2ccc(NC(=O)C3(c4ccc([N+](=O)[O-])cc4)CCCC3)cc2)n1 | -0.7 | 12.7 | 3.3 | 29.3 | 19.0 | 5.2
CCCCOC(=O)CSc1nc(N)c(C#N)c(-c2ccc(OCC)cc2)c1C#N | 26.8* | 0.2 | 6.2 | -5.0 | -0.9 | 0.1
COc1ccc(N=C2SC(CC(=O)Nc3ccccc3)C(=O)N2CCc2ccccn2)cc1 (stereo unspecified) | -7.3 | 3.7 | 2.6 | 7.0 | 2.7 | -2.8
CCOc1ccc(NC(=O)COc2ccc(C(=O)NCc3cccnc3)cc2OC)cc1 | 17.6 | -0.2 | -1.4 | -22.1 | 2.2 | -4.8
Cc1nnc(SCc2cc(=O)n3[nH]cnc3n2)s1 | 24.8* | -0.3 | 8.1 | -6.6 | -0.4 | -2.8
C=CCN1C(=NC(=O)CCC(=O)O)SC2CS(=O)(=O)CC21 (stereo unspecified) | -1.9 | 0.1 | 2.0 | -0.1 | 0.2 | -1.6
CC1=C/C(=N\OS(=O)(=O)c2ccccc2)C(C)=CC1=O | 36.5* | 11.8 | 65.5* | 1.6 | 44.0* | -25.5
Cc1ccc(C)c2sc(N3CCN(C(=O)c4ccc([N+](=O)[O-])o4)CC3)nc12 | 21.4 | 0.0 | 1.2 | -35.0 | -1.0 | -3.0
C=CCn1c(P(=O)(O)c2ccccc2)nc2ccccc21 | -3.5 | 0.1 | 11.0 | 13.9 | -5.5 | -6.6
COc1cc(S(=O)(=O)N(Cc2cccs2)CC2CCCO2)ccc1-n1cnnn1 (stereo unspecified) | 0.6 | 1.1 | -5.7 | 4.3 | -1.8 | -1.7
O=C(CSc1ncnc2sc(-c3ccccc3)cc12)NC1CCS(=O)(=O)C1 (stereo unspecified) | -8.3 | 0.4 | -0.9 | 26.9 | -1.4 | 1.2
